According to ChEMBL document CHEMBL1134645, “Discovery of small-molecule inhibitors of Bcl-2 through structure-based computer screening” (J Med Chem, 2001):

How the values were obtained:
[1] = target: T1, Apoptosis regulator Bcl-2 (Homo sapiens, UniProt P10415); assay: In vitro inhibition of Bak-Bh3 peptide binding to the Bcl-2 using human myeloid leukemia cell line HL-60; Inactive
[2] = target: T1, Apoptosis regulator Bcl-2; assay: In vitro inhibitory activity against Bak-Bh3 peptide binding to the Bcl-2
How it was run: (§1)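 FP competition assay with recombinant GST-fused Bcl-2 (46 kDa), final 270 nM, and a fluorescein-labelled 16-mer Bak BH3 peptide tracer, final 290 nM, in 1X PBS. Compound added with final DMSO below 1%, incubated 10 min at room temperature, and polarization read at ex 485/em 535 nm. Screening was at 100 μM. IC50 came from 6–7-point serial dilutions from 100 μM, in triplicate.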

[3] = target: T1, Apoptosis regulator Bcl-2; assay: Inhibitory activity against Bcl-2; how it was run: as §1
[4] = target: T1, Apoptosis regulator Bcl-2; assay: In vitro inhibitory activity against Bak-Bh3 peptide binding to the Bcl-2 using human myeloid leukemia cell line HL-60
How it was run: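 Fluorescence polarization competition with 46 kDa recombinant GST-fused Bcl-2 (270 nM final) and 16-mer fluorescein-labelled Bak BH3 tracer (290 nM final) in PBS, preincubated 20 min at room temperature. Compound added (DMSO <1%), read after 10 min at room temperature, ex 485/em 535 nm. IC50 from 6–7 point serial dilutions in triplicate starting at 100 μM.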

[5] = target: T1, Apoptosis regulator Bcl-2; assay: Inhibitory activity against Bcl-2 using bromide assay
How it was run: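 HL-60 cells in RPMI 1640 with 10% FBS at 37 °C and 5% CO2 were plated at 2000–4000 cells/well, with various compound concentrations added at the start. After 4 days, MTT was added for 4 h at 37 °C. Formazan was solubilized in 2-propanol and absorbance read. IC50 is for inhibition of cell growth.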

T1 sequence (P10415 whole entry): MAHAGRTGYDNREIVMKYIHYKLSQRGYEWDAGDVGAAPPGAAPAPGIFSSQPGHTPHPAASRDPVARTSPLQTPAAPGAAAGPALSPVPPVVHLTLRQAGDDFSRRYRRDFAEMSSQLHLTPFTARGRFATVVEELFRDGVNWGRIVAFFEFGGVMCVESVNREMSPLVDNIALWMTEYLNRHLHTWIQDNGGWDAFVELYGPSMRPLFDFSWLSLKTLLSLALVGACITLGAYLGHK

SMILES	IC50 [1]	also measured
O=C1c2cc(Br)ccc2-c2ccc3c4ccc5c6c(ccc(c7ccc1c2c73)c64)C(=O)c1cc(Br)ccc1-5	–	IC50 [2]: 7.7 µM
Cc1cc2c(cc1C)[n+]([O-])c(-c1nc3ccccc3s1)c(N)[n+]2[O-]	Not Active	–
CCOC(=O)C(C#N)C1c2cc(Br)ccc2OC(N)C1C(=O)OCC (stereo not drawn)	–	IC50 [3]: 9 µM
c1cc[n+]2c(c1)-c1cccc[n+]1CCC2	Not Active	–
O=C1c2cc([N+](=O)[O-])ccc2-c2ccc3c4ccc5c6c(ccc(c7ccc1c2c73)c64)C(=O)c1cc([N+](=O)[O-])ccc1-5	Not Active	–
c1cc[n+]2cc3ccc4c[n+]5ccccc5cc4c3cc2c1	Not Active	–
O=c1c2ccccc2c2nc3ccc4c(=O)c5ccccc5c5nc6ccc1c2c6c3c45	Not Active	–
COc1cc2ccc3c4cc5c(cc4c[n+](C)c3c2cc1OC)OCO5	Not Active	–
COc1ccc2c(c1)C(=O)C1C=C([N+]#N)C=CC1N2 (stereo not drawn)	–	IC50 [4]: 10.4 µM
Cc1cc(Cl)cc(C(=O)Nc2cc(S(=O)(=O)c3ccc(Cl)cc3)ccc2Cl)c1O	–	IC50 [3]: 3.3 µM
Nc1nc(N)c2c(n1)[n+]([O-])c1ccccc1[n+]2[O-]	Not Active	–
CC(C)C(C(=O)O)N1C(=O)/C(=C/c2ccc(Br)cc2)SC1=S (stereo not drawn)	–	Ki [3]: 2400 nM
[O-][n+]1c2c([n+]([O-])c3c4ccccc4ccc31)-c1cccc3cccc-2c13	Not Active	–
O=c1c2ccc(S(=O)(=O)c3ccc4c(=O)n5c6ccccc6nc5c5cccc3c45)c3cccc(c32)c2nc3ccccc3n12	–	IC50 [4]: 14 µM
Brc1cccc[n+]1-c1ccc2cc(-[n+]3ccccc3Br)ccc2c1	–	IC50 [4]: 11.7 µM
OC1C[n+]2cc3ccccn3c2-c2cccc[n+]21 (stereo not drawn)	Not Active	–
COc1ccc2c(c1)CCc1cc(OC)ccc1/[N+]([O-])=[N+]\2[O-]	–	IC50 [5]: 4 µM; IC50 [4]: 10.4 µM
O=C1c2ccccc2-c2ccc3c4ccc5c6c(ccc(c7ccc1c2c73)c64)C(=O)c1ccccc1-5	Not Active	–
N=C(N)c1ccc(/N=N/c2c(O)ccc3c2[nH]c2ccccc23)cc1	–	IC50 [4]: 5.8 µM
CCCC[C@H]1C(=O)O[C@H](C)[C@H](NC(=O)c2cccc(NC=O)c2O)C(=O)O[C@@H](C)[C@@H]1OC(=O)CC(C)C [ANTIMYCIN A3]	–	IC50 [3]: 2 µM

Further lines, with some results ahead:

IC50 [1]	SMILES	also measured
Not Active	C[n+]1cc2c3cc4c(cc3ccc2c2ccc3c(c21)OCO3)OCO4	–
Not Active	CN1COc2ccc3ccc4c(c3c2C1)CN(C)CO4	–
Not Active	O=C1c2ccccc2-c2cc(O)c3c4c(O)cc5c6c(ccc(c7ccc1c2c73)c64)C(=O)c1ccccc1-5	–
Not Active	CN(C)CCNCCCNc1c2ccccc2nc2cccc([N+](=O)[O-])c12	–
Not Active	O=C(CSc1nc2ccccc2s1)c1sc2sc3ccccc3[n+]2c1O	–
Not Active	CN1C(=O)c2ccc3c4ccc5c(=O)n6c7ccccc7nc6c6ccc(c7ccc(c2c37)C1=O)c4c56	–
Not Active	Cc1cc(-c2ccccc2)[nH]c2nc3ccccc3[n+]1-2	–
Not Active	Cn1c(=O)c2nc(-[n+]3ccc(-c4ccccc4)cc3)[nH]c2n(C)c1=O	–
Not Active	COc1cc2ccc3c[n+]4ccccc4cc3c2cc1OC	–
Not Active	COc1ccc2c(c1)c[n+](C)c1c3cc(OC)c(OC)cc3ccc21	–
Not Active	O=C1c2ccccc2C(=O)c2c1ccc1nc3c(ccc4c(O)c5ccccc5c(O)c43)nc21	–
Not Active	O=C1c2ccc[n+]3c2-c2c1ccc[n+]2CC3	–
Not Active	O=C1NC(=O)c2ccc3c4ccc5c6c(ccc(c7ccc1c2c73)c64)C(=O)N(c1ccccc1)C5=O	–
Not Active	O=C(CSc1ccccn1)c1sc2cccc[n+]2c1O	–
Not Active	CS1(C)=NC(=O)C2=C(N=1)c1ccccc1S2(=O)=O	–
Not Active	NCC(=O)c1ccc2cc(Br)c3ccccc3c2c1	–
Not Active	COc1cc2cc[n+]3c4ccc([N+](=O)[O-])cc4ccc3c2cc1OC.[Cl-]	–
